This data set deals with MS2 coat protein. The data set can be described thus: apparent Kd, MS2 coat protein; higher = weaker binding; RNA-MaP array; FMN 200 µM where present. In outline: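 The apparent Kd is the median of filtered binding-curve fits, one per cluster, to green signal normalised to red-channel RNA signal and control-cluster median Fmax. The clusters were on Illumina sequencing chips, and stalled E. coli RNA polymerase had transcribed the designs on them. Titration used SNAP-549-labelled MS2 coat protein from 0.7 or 1.5 nM, doubling to 3 µM, without and then with constant ligand, in 100 mM Tris-HCl pH 7.5, 80 mM KCl, 4 mM MgCl2, BSA, DTT, yeast tRNA and Tween-20.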

[1] abbreviates: designed as: ON switch for flavin mononucleotide, no ligand.
[2] abbreviates: ligand present: flavin mononucleotide, designed as: ON switch for flavin mononucleotide.
[3] abbreviates: designed as: OFF switch for flavin mononucleotide, no ligand.
The mark [4] stands for this setting: ligand present: flavin mononucleotide, designed as: OFF switch for flavin mononucleotide.

Regarding “AAAAUAUAAAGAGAGGAUAUCCAAAGAACCACAUGAGGAUCACCCAUGUAAAGAAAGAAUAAGUGGGAGAAGGCUCAAAUAAUAA”, the “apparent Kd” value reads like this: under setting [1], 187 nM; under setting [2], 29.2 nM.
Take “ACAUGAGGAUCACCCAUGUUCACAUAGGAUAUUGAUUAUAUUGGUUUAAGAAUAGUAAUUGACCACAAGAAGGAUGCCUGAUCU”: the “apparent Kd” value reads like this: under setting [1], 12.2 nM; under setting [2], 9.7 nM.
As for “GGGCCCGGUGUGAGGAUAUGCCCGGGUAAAUUUGGGCAGAAGGCACAUGAGGAUCACCCAUGUAAGCCGGGUUU”, the “apparent Kd” value is, setting by setting: under setting [3], 14.8 nM; under setting [4], 12.9 nM.
As for “GGACAUUUACAGAAGGGCAAGUUAGAUAGUGAAUAUUUAGAUCUGACUUGCAGGAUAUGUUGAACAUGAGGAUCACCCAUGUCC”, the “apparent Kd” value came out at 13.7 nM under setting [1] and 10.8 nM under setting [2].
As for “CAAUUUAUGUCAGGAUAUACAAUACAAUGAUUAGUAGAAGGGAUUAAUACAUGAGGAUCACCCAUGUCAUGUGUCAUAGUAACC”, the “apparent Kd” value by setting is: under setting [3], 23.9 nM; under setting [4], 19.4 nM.
Take “GGAUGACAAAGUCAUCCAAUUCGAACAUGAGGAUCACCCAUGUAGGAUAUGCUACUCAAAGAGUAGCAGAAGGACAUGUGCUUU”: the “apparent Kd” value came out at 37.7 nM under setting [3] and 167 nM under setting [4].
Regarding “AUGUUUCAUGUAGGAUAUGCAUAGCGUUGCUAUGCAGAAGGACAUGAGGAUCACCCAUGUAUAUUAUCAUUACAUAUCAUACAU”, the “apparent Kd” value under setting [3] was found to be 45.7 nM and the “apparent Kd” value under setting [4] was 546 nM.
Taken in the same sequence, the figures for “AAUAACAGAGGAUAUACUGUUUUAUGUGUUUAUUAUUUUAAACAUGAGGAUCACCCAUGUAGAAGGCUGAAUAA” were 42.6 nM and 42.8 nM.
Take “AAAGAACAUGAGGAUCACCCAUGUGAGGAUAUGCGAAAACCGCUGGCGCACCAGACGGGCAGAAGGCAUAUGGU”: the “apparent Kd” value runs as follows: under setting [3], 75.6 nM; under setting [4], 92.5 nM.
“ACGGUGGUCACAGGAUAUCCGGCCCGCGUGCCUGGAGAAGGGUGACUCAGAACCACAUGAGGAUCACCCAUGUGCCUUACCGUA”: the “apparent Kd” value under setting [1] was found to be 52.6 nM and the “apparent Kd” value under setting [2] is 23.9 nM.
On to “UGUGUUAUUGGAGGAUAUCGAUAUCAAACAUGAGGAUCACCCAUGUUGAGGAUCACACAUGUCCAUGAGAAGGCCGACGUAGUG”, for which the “apparent Kd” value is, setting by setting: under setting [1], 10.5 nM; under setting [2], 10.5 nM.
As for “UUAUUUUUACAGAAGGUUUAAUAAUAUGUAUGAGAAGGAUAUGUAACAUGAGGAUCACCCAUGUUUUGUCUAUAUGAGGAUCAU”, the “apparent Kd” value is, setting by setting: under setting [3], 8.2 nM; under setting [4], 7.9 nM.
For the sequence “ACAUGAGGAUCACCCAUGUACAUGGGUAUUAUUGUUUGUUACUAGGAUAUGUAUUUGAAUUUACAACAGAAGGAGUAUUAAUGU”, the “apparent Kd” value turned out to be 1160 nM under setting [3] and 632 nM under setting [4].
Regarding “UAAAUGUGAGGAUAUCAGGUGUGCUAGAAUACUGGUACAUCUGAGAAGGCACAUGAGGAUCACCCAUGUUCCUU”, the “apparent Kd” value under setting [3] was found to be 16.4 nM and the “apparent Kd” value under setting [4] is 41 nM.
As for “GUAGCAUACGGAGGAUAUUCAUACCGGAAACGGACAUGAGGAUCACCCAUGUGGCGAAAGCCAUGGGAGAAGGCCGUAUGCUAC”, the “apparent Kd” value came out at 318 nM under setting [1] and 149 nM under setting [2].
“UGUAACCUAGGAUAUACAUGAGGAUCACCCAUGUAAUGUAGUAUAGUGUGUGUGAGGUGUAGAAGGAGGGAUGU”: the “apparent Kd” value stood at 79.5 nM under setting [3] and 125 nM under setting [4].
Turning to “AUCUCAGGACGAGGAUAUCAAUACAUGAGGAUCACCCAUGUAUGAUUACUGUGAUCCUUCAAGGCUGAGAAGGCGUCCCAAAUG”, the “apparent Kd” value runs as follows: under setting [3], 12.2 nM; under setting [4], 27 nM.
On to “CUCUUGUCAGGAUAUUAUGGACGAUAGCAGGACUACGUCAGUGAGAAGGGACAUGAGGAUCACCCAUGUAAAAU”, for which the “apparent Kd” value is, setting by setting: under setting [3], 82 nM; under setting [4], 67.2 nM.
As for “GUUGCUAUCGGAGGAUAUUCAUACCGGAAACGGACAUGAGGAUCACCCAUGUGCGGAAACGCUUGGGAGAAGGCCGAUAGCAAC”, the “apparent Kd” value is 210 nM under setting [1] and 22.1 nM under setting [2].
With “AGGAGUACAGGAUAUACAUGAGGAUCACCCAUGUGAGAAUUAAGUGGCGUACCACAAAGUAGAAGGGUACUCCA”, the “apparent Kd” value was determined as 50.5 nM under setting [3] and 198 nM under setting [4].
As to “GCCCGGCAUACAUGAGGAUCACCCAUGUCAGAAAGGGUAAUCAGAAGGUACUAUUAGAGAAAGAGUAAGGAUAUGAAGCCGGGC”, the “apparent Kd” value turned out to be 599 nM under setting [1] and 134 nM under setting [2].
For the sequence “AGCUGUGGCCGAGGAUAUCUAACUUCAAAUACCGACGUAUAGUCGGACAUGAGGAUCACCCAUGUAGAGAAGGCGGUCUCAGCA”, the “apparent Kd” value is 16.1 nM under setting [3] and 26.7 nM under setting [4].
Regarding “AAUAGGCGAGGAUAUACAUGAGGAUCACCCAUGUAAGUAAGCCUGGCUGAAACUGAAUGUAGAAGGCGCAAUAA”, the “apparent Kd” value under setting [3] turned out to be 17.6 nM and the “apparent Kd” value under setting [4] was found to be 58.5 nM.
Consider “CUCUUGGCAGGAUAUGCUCUCUUAGACAUGAGGAUCACCCAUGUGCUCAUUCCUUCUUUUGCAGAAGGGCCUUAAC”, for which the “apparent Kd” value by setting is: under setting [3], 71.4 nM; under setting [4], 52.3 nM.
For the sequence “GCGUUGUUGUAGAAGGUACAUGAAUACUUUUAUUACCUCAAGUAACAUGAGGAUCACCCAUGUAGUAAGGAUAUACAUGAACGC”, the “apparent Kd” value runs as follows: under setting [1], 35.1 nM; under setting [2], 24.3 nM.
“CUGCCGUAGGAGAAGGACGGCGGGUUAUUUUUUUACAUGAGGAUCACCCAUGUAGGAUAUCCUACGUCAGGCAACCUACUACAG”: the “apparent Kd” value is 6.36 nM under setting [3] and 9.54 nM under setting [4].
Consider “UUUUUGUGAGGAUAUCAGUAGUAAAUAAAUAAAAUAACUACUGAGAAGGCACAUGAGGAUCACCCAUGUUCUUU”, for which the “apparent Kd” value under setting [3] is 18.9 nM and the “apparent Kd” value under setting [4] stood at 49.6 nM.
Taken in the same sequence, the figures for “CUGUGACGGAUCCAGAAUUACAACAUGAGGAUCACCCAUGUACAGGAUAUAGGGUUGAUAGGCGCCUAGAAGGGUAUGAUCACG” were 156 nM and 177 nM.
Turning to “AUAAAUAUAGCGAUAUGAUCGAGAGAUCAUGUCGCUAAAGUUAGAAGGACAUGAGGAUCACCCAUGUAGGAUAUGGGAGUAUGA”, the “apparent Kd” value was 170 nM under setting [1] and 62.8 nM under setting [2].
In the case of “AAUAACGGAGCUACAUGAGGAUCACCCAUGUACGGGUGAUCCUAGGAUAUGCCCGCAACUAUGUCGCAGAAGGAGGGUUGCCCA”, the “apparent Kd” value turned out to be 20.4 nM under setting [1] and 39.7 nM under setting [2].
With “AAAACAUGAGGAUCACCCAUGUAAAGAUCGGUUAAUAGAGGUGAGGAUAUACGAACUUAAAGGUGGUAGAAGGCACUGGGUACA”, the “apparent Kd” value under setting [1] came to 71.6 nM and the “apparent Kd” value under setting [2] worked out at 53.3 nM.
As for “GGUGGACAUGAGGAUCACCCAUGUGAGGAUAUCGGCCGGUGCGUGGUGGCUGGCGUCUCGAGAAGGCACAUAGU”, the “apparent Kd” value reads like this: under setting [3], 92.1 nM; under setting [4], 166 nM.
As to “UAGAAGUCAGGAUAUCCAUGGCGGCACUUGCGUGGUGGCGUGGAGAAGGGACAUGAGGAUCACCCAUGUAAAGG”, the “apparent Kd” value reads like this: under setting [3], 148 nM; under setting [4], 174 nM.
Take “UCAUUUUACACAGGAUAUACUCAUAUACAGUUGUUUGGCUCUUACAUGUUAGUAGAAGGGUGCAACAUGAGGAUCACCCAUGUA”: the “apparent Kd” value under setting [1] turned out to be 621 nM and the “apparent Kd” value under setting [2] came out at 250 nM.
Regarding “GACUGCCGAGGAUAUACAUGAGGAUCACCCAUGUGCUUCAGCAUUUUUUAAUGCAUGGGUAGAAGGCGGUAGUC”, the “apparent Kd” value by setting is: under setting [3], 32.6 nM; under setting [4], 68.5 nM.
With “CCAGCGAGUGUGAGGAUAUGCUGGUCCUUGGAUCAGCAGAAGGCACAUGAGGAUCACCCAUGUGAGGACGUUGG”, the “apparent Kd” value is, setting by setting: under setting [3], 28.2 nM; under setting [4], 248 nM.
Take “GACCCAAAUGAGAAGGUGUGUAUAAAUUAUAUACAAGGAUAUCGGUCGAGCGUGUUGACAUGAGGAUCACCCAUGUUGUGGGUU”: the “apparent Kd” value turned out to be 57.1 nM under setting [1] and 25.7 nM under setting [2].
With “GUUGCGUUUGUGAGGAUAUGCUGUUCCUUGGUUCGGCAGAAGGCACAUGAGGAUCACCCAUGUGGUGUCGUUCC”, the “apparent Kd” value stood at 15.5 nM under setting [3] and 28.7 nM under setting [4].
With “ACUGACAUGAGGAUCACCCAUGUCUUGAAUAGGUCAAAUUCACAGGAUAUGCACUUGGACAGGGUGCAGAAGGGUGAUGCAAUG”, the “apparent Kd” value was found to be 57 nM under setting [1] and 12.2 nM under setting [2].
As to “UGUAUGGACAGAGGAUAUACAGAUAGGAUCUACUAUCAAACAAUCCUGACAUGAGGAUCACCCAUGUAGAAGGCUGUCCAUACU”, the “apparent Kd” value amounted to 23.8 nM under setting [3] and 91.4 nM under setting [4].
With “CGUAGGAUCCAGAAGGCAUGAACAUGAGGAUCACCCAUGUCAAUAGACAUGAGGAUAUGGAUCCUACGAAAAGUGCGAAAGCAC”, the “apparent Kd” value under setting [1] amounted to 31.8 nM and the “apparent Kd” value under setting [2] is 5.94 nM.
On to “UCUACAUAGAUUCAUCAAUACAGUAAGGAUAUGAGAUACAUGAGGAUCACCCAUGUGCAUGUGAAUUAGAAGGUACAAUUAACU”, for which the “apparent Kd” value was 15.7 nM under setting [3] and 12.8 nM under setting [4].
Consider “AGUUUCUUGUAAGGAUAUACUAGCGAUAAGCUAGUAGAAGGUACUGUCUAUUGUAUCACUAUUUUACAUGAGGAUCACCCAUGU”, for which the “apparent Kd” value by setting is: under setting [1], 7.13 nM; under setting [2], 6.2 nM.
As to “GAAUAAUUGAUCCUUUUUUAUUACAUGAGGAUCACCCAUGUGCAGGAUAUCGAUUGUUGUAGUUUCGAGAAGGGCAAGAACUGU”, the “apparent Kd” value is, setting by setting: under setting [3], 187 nM; under setting [4], 280 nM.
Turning to “UUAGCGUAGGUAAGGAUAUGCUGGUCUAAUGAUCAGCAGAAGGUACAUGAGGAUCACCCAUGUGGAUUCGUUAU”, the “apparent Kd” value under setting [3] amounted to 18.5 nM and the “apparent Kd” value under setting [4] was found to be 37 nM.
On to “UUCGGCGCACAGAAGGAUCGGUACAUGAGGAUCACCCAUGUAAGCAAAGAUAGGAUAUGUGGAGCUUACAGGGAAAAUGAACAA”, for which the “apparent Kd” value under setting [1] is 93.2 nM and the “apparent Kd” value under setting [2] was 19 nM.
In the case of “AAACAAACAACGCAGGAUAUGCAAAAACCCACAUGAGGAUCACCCAUGUCCCAACAACAAACAAAGCAGAAGGGCGAACAAACAAA”, the “apparent Kd” value runs as follows: under setting [1], 105 nM; under setting [2], 55.4 nM.
For “AAGAGAGCAGGAUAUCGGUUUUGCGACAUGAGGAUCACCCAUGUGAGCCGAGUCCAACGCCGAGAAGGGCUAAAAU”, the “apparent Kd” value is, setting by setting: under setting [3], 62.5 nM; under setting [4], 336 nM.

The values are drawn from the EternaBench riboswitch data.
